In data set [1] the target is Aurora kinase B/Inner centromere protein (Homo sapiens, UniProt Q96GD4). Kind of data set: Inhibition of AURKB/INCENP (unknown origin) preincubated for 15 mins prior to ATP addition by FRET-based homogenous assay. The data set is classed as protein-complex assay. In short, it runs like this: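 The enzyme was AURKB/INCENP in a FRET-based homogeneous assay run to kit specifications, with ATP at 128 μM. […] Each IC50 came from a single determination, reported with its standard fitting error.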
Sequence of Aurora kinase B/Inner centromere protein (Q96GD4 whole entry): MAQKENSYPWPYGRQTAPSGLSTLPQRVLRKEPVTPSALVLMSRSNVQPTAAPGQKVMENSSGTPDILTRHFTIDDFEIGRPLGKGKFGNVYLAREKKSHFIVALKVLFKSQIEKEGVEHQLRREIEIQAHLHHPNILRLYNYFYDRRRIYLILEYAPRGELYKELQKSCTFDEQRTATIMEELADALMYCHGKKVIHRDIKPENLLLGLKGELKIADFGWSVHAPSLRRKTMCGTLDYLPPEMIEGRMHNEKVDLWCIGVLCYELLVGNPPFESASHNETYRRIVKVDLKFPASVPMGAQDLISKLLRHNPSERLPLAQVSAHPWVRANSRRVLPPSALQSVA
Sequence of Aurora kinase B/Inner centromere protein (Q9NQS7 whole entry, further chain): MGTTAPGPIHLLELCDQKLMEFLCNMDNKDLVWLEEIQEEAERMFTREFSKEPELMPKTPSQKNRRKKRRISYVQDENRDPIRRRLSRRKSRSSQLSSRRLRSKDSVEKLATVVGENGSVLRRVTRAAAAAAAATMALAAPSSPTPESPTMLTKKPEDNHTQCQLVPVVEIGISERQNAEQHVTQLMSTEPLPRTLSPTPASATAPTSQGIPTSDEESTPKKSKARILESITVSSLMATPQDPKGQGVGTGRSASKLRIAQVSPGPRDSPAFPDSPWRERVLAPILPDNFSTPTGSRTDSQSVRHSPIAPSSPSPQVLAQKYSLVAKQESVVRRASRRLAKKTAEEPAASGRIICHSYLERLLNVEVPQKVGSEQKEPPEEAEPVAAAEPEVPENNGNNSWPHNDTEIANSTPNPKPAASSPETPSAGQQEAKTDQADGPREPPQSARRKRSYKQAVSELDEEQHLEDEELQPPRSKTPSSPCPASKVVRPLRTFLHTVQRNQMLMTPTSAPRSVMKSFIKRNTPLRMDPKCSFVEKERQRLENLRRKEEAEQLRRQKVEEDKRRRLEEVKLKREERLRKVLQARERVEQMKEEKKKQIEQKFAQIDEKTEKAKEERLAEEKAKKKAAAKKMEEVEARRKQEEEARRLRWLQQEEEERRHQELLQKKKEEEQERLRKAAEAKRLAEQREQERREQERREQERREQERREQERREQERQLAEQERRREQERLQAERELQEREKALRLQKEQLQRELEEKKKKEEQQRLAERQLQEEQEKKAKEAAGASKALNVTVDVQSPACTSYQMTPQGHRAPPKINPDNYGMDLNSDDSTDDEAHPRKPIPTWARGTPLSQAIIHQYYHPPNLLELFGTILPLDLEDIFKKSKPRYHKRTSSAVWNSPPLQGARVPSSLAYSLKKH

Data set [2] concerns the target T1, Dual specificity protein kinase TTK (Homo sapiens, UniProt P33981).
T1 sequence (P33981 whole entry): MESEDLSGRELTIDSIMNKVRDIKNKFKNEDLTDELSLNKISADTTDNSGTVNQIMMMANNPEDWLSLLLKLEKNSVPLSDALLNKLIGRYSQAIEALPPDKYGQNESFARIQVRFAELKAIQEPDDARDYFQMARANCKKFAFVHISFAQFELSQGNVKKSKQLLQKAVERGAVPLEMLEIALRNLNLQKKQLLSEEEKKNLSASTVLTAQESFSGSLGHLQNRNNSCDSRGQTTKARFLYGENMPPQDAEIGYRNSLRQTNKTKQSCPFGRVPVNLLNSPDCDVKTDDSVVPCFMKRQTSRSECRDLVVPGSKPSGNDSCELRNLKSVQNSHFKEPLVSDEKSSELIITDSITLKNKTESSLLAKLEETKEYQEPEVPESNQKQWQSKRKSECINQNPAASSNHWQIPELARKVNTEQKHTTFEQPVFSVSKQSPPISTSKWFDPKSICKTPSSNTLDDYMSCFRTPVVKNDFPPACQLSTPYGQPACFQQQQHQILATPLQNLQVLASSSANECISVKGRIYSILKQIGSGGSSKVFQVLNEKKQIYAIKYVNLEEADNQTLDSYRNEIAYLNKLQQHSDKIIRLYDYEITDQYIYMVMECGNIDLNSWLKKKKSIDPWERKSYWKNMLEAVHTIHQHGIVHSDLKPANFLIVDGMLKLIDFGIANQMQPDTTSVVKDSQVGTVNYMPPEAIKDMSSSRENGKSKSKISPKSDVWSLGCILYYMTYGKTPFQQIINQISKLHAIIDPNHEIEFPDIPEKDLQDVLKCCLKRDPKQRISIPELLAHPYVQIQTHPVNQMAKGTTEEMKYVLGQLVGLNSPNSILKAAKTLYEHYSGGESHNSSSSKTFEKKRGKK
Kind of data set: Inhibition of amino terminal GST-fused full length human TTK using His6-SUMO-TTK-N as substrate preincubated for 15 mins prior to ATP addition by indirect ELISA detection system. Background: An ELISA detects its analyte on a solid surface through an enzyme-linked reagent.

Data set [3] can be described thus: Cytotoxicity against human HCT116 cells after 5 days by sulforhodamine B assay. The data set is classed as functional, HCT-116. The settings on record: Homo sapiens, HCT-116, 120 h. Put shortly: (§1)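 Cancer lines were seeded at 800–6000 cells per well according to growth rate, 24 h before compound overlay. After culture, cells were fixed in situ and stained with sulforhodamine B. GI50 values were derived by curve fitting.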
For orientation: Sulforhodamine B stains cellular protein and so reports cell mass.

For a further data set, the system named is MDA-MB-468. Kind of data set: Cytotoxicity against human MDA-MB-468 cells after 5 days by sulforhodamine B assay. The data set is classed as functional. The settings on record: Homo sapiens, MDA-MB-468, 120 h. Put shortly: as §1
Data set [4] in a line: Cytotoxicity against human OVCAR3 cells after 5 days by sulforhodamine B assay. In kind it is functional, OVCAR-3. The settings on record: Homo sapiens, OVCAR-3, 120 h.
A further data set concerns the target Cytochrome P450 3A4 (Homo sapiens, UniProt P08684). Kind of data set: Inhibition of human CYP3A4 using BFC as substrate preincubated for 10 mins followed by enzyme/substrate addition measured after 30 mins by fluorescence assay. The data set is classed as ADME.
Data set [5] can be described thus: Half life in mouse liver microsomes at 1 uM by LC-MS analysis. The data set is classed as ADME. The settings on record: liver microsomes. (In general: Liver microsomes are vesicles of endoplasmic reticulum, rich in cytochrome P450 enzymes.)

For orientation: pIC50 means the IC50 on a negative log10 scale, so that one unit is a factor of ten. Low values mean a high IC50, high ones a low IC50. What is called GI50 is the concentration at which growth is held to half of that of the control. High values mean lower sensitivity of the cells, low ones greater sensitivity of the cells. One may read the half-life as the time needed for the level to fall by half in the phase considered. Read a low half-life as fast loss.

pIC50: −log10 of the molar value. A value given as a limit tells only on which side of the number the result lay.

Sequence of Cytochrome P450 3A4 (P08684 whole entry): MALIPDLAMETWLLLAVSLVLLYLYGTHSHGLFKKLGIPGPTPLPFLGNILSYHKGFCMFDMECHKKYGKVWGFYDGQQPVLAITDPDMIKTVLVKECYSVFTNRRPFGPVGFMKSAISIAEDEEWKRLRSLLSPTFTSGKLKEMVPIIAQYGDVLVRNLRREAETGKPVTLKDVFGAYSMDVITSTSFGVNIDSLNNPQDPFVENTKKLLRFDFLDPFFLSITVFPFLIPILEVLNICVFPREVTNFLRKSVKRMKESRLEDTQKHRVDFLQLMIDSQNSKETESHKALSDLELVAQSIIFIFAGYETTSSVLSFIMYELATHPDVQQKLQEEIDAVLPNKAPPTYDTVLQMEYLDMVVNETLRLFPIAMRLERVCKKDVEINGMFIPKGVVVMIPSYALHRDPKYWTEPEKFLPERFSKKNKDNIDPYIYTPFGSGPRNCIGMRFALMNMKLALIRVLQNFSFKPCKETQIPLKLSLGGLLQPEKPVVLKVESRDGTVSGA

Turning to `NS(=O)(=O)c1cccc(-c2n[nH]c3ccc(C(=O)NC(c4ccccc4)C4CC4)cc23)c1` (stereo not given), the pIC50 in data set [1] is 5.30.

As for `CC[C@@H](NC(=O)c1ccc2[nH]nc(-c3ccc(OC4CCN(C)CC4)cc3)c2c1)c1ccccc1Cl`, the pIC50 in data set [1] is 7.42.

In the case of `O=C(NCC1(N2CCOCC2)CCCCC1)c1ccc2[nH]nc(-c3ccc(N4CCC(O)CC4)cc3)c2c1`, the pIC50 in data set [2] was 6.64. Also, the GI50 in data set [3] turned out to be 48 nM; in the data set with MDA-MB-468, 210 nM.

Consider `O=C(NCC1(N2CCOCC2)CCCCC1)c1ccc2[nH]nc(-c3ccc(N4CC5CCC(C4)O5)cc3)c2c1`, for which, in data set [2], the pIC50 was 7.74. In addition, the GI50 in data set [3] amounted to 150 nM; in the data set on MDA-MB-468 it was 650 nM; in data set [4], 690 nM.

For the compound `O=C(N[C@H](c1ccccc1F)C1CC1)c1ccc2[nH]nc(-c3ccc(N4C5CCC4COC5)cc3)c2c1`, the pIC50 in data set [1] was 6.33.

Take `O=C(N[C@@H](c1ccccc1F)C1CC1)c1ccc2[nH]nc(-c3ccc(N4C5CCC4COC5)cc3)c2c1`: the values for the pIC50 (in data set [1]; against Cytochrome P450 3A4) were 6.01 and 6.62, respectively.

Consider `CC(C)[C@H](NC(=O)c1ccc2[nH]nc(-c3ccc(N4C5CCC4COC5)cc3)c2c1)c1ccccc1Cl`, for which the pIC50 in data set [1] was 5.72; against Cytochrome P450 3A4 it was 7.22.

Turning to `O=C(N[C@@H](c1ccccn1)C1CCCC1)c1ccc2[nH]nc(-c3ccc(N4C5CCC4COC5)cc3)c2c1`, the pIC50 in data set [1] was 5.85; at Cytochrome P450 3A4, 6.44.

`O=C(N[C@H](c1ccccn1)C1CCCC1)c1ccc2[nH]nc(-c3ccc(N4C5CCCC4COC5)cc3)c2c1`: the pIC50 in data set [2] is 8.08; in data set [1], 5.55. In addition, the GI50 came out at 25 nM in data set [3], 180 nM with MDA-MB-468 and 200 nM in data set [4]. Further, the half-life at 1 µM in data set [5] came out at 50 min.

As to `O=C(N[C@@H](c1ncccn1)C1CCCC1)c1ccc2[nH]nc(-c3ccc(N4[C@H]5CC[C@H]4CC(O)C5)cc3)c2c1` (stereo not given in full), the pIC50 in data set [2] was 8.41; in data set [1], 6.07. Moreover, the GI50 in data set [3] amounted to 20 nM; in the data set on MDA-MB-468 it was 150 nM; in data set [4], 160 nM. In data set [5], this compound registered a half-life at 1 µM of over 60 min.

In the case of `CC(C)C[C@H](NC(=O)c1ccc2[nH]nc(-c3ccc(N4[C@H]5COC[C@H]4CC(O)C5)cc3)c2c1)c1ccccn1` (mixture of isomers), the negative logarithm of the IC50 (pIC50) in data set [1] is 6.64.

In the case of `CN1CCN(c2ccc(-c3n[nH]c4ccc(NC(=O)C(c5ccsc5)N5CCCC5)cc34)cc2S(C)(=O)=O)CC1` (racemic), the pIC50 in data set [2] is 7.74. In addition, the values for the 50% growth inhibitory concentration (GI50) (in data set [3]; in the data set on MDA-MB-468) were 280 nM and 900 nM, respectively.

Compound `O=C(NC(c1ccccc1)C1CC1)c1ccc2[nH]nc(-c3cccc(N4CCOCC4)c3)c2c1` (racemic) had a pIC50 in data set [2] of 6.47. For the same compound, the 50% growth inhibitory concentration (GI50) in data set [3] came out at 5600 nM; in the data set with MDA-MB-468, 7800 nM.

For the compound `CN1CCC(Oc2ccc(-c3n[nH]c4ccc(C(=O)NC(c5ccccc5)C5CC5)cc34)cc2)CC1` (racemic), in data set [1], the pIC50 is 7.24.

For `CN1CCC(Oc2ccc(-c3n[nH]c4ccc(NC(=O)C(c5ccccn5)C5CCCC5)cc34)cc2)CC1` (racemic), the pIC50 in data set [1] was 7.15.

For `CN1CCC(Oc2ccc(-c3n[nH]c4ccc(C(=O)NC(c5ccccn5)C5CCCC5)cc34)cc2)CC1` (racemic), in data set [1], the pIC50 was 6.74.

For `O=CN1CCC(Oc2ccc(-c3n[nH]c4ccc(C(=O)NC(c5ccccc5)C5CC5)cc34)cc2)CC1` (racemic), the pIC50 in data set [2] is 7.80; against Cytochrome P450 3A4 it was 5.82. Moreover, the values for the GI50 (in data set [3]; in the data set on MDA-MB-468) were 130 nM and 360 nM, respectively.

As for `O=CN1CCC(Oc2ccc(-c3n[nH]c4ccc(C(=O)NC(c5ccccn5)C5CC5)cc34)cc2)CC1` (racemic), the pIC50 is 8.03 in data set [2], 7.02 in data set [1] and 5.82 against Cytochrome P450 3A4. In addition, the results for the GI50 (in data set [3]; in the data set on MDA-MB-468) were 35 nM and 260 nM, respectively.

Regarding `CN1[C@@H]2CC[C@H]1C[C@H](Oc1ccc(-c3n[nH]c4ccc(C(=O)NC(c5ccccc5)C5CC5)cc34)cc1)C2` (mixture of isomers), the pIC50 in data set [2] is 8.14. Further, the GI50 in data set [3] came to 33 nM; in the data set with MDA-MB-468, 160 nM.
